# Assays:
# Assay type in all cases: functional
# HCT-15 = test: Growth inhibition of human HCT15 cells at 10 uM after 48 hrs by coulter counting; details: HCT-15, 48 h, read-out: GI
# In short: (§1)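 Single-dose primary screen across the full NCI 60-cell-line panel. Stocks were made in DMSO and diluted in PBS to a final DMSO below 1%. Cultures at 6 × 10⁴ cells/ml were run in duplicate wells alongside PBS/DMSO vehicle controls at 37 °C in humidified 5% CO₂. Data were expressed as percent growth of treated cells.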
# UACC-257 = test: Growth inhibition of human UACC257 cells at 10 uM after 48 hrs by coulter counting; details: UACC-257, 48 h, read-out: GI
# In short: (§2)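 Single-dose screen in the NCI 60 human tumor cell line panel (nine subpanels). Compounds dissolved in DMSO and diluted in phosphate buffered saline, keeping final DMSO below 1%. Added in duplicate wells to cells at 6 × 10⁴ cells/ml. Controls held PBS and DMSO at matching dilutions. Incubated at 37 °C, humidified, 5% CO₂. Reported as percent growth of treated cells.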
# UACC-62 = test: Growth inhibition of human UACC62 cells at 10 uM after 48 hrs by coulter counting; details: UACC-62, 48 h, read-out: GI; in short: as §2
# CCRF-CEM = test: Growth inhibition of human CCRF-CEM cells at 10 uM after 48 hrs by coulter counting; details: read-out: GI; in short: as §1
# HL-60(TB) = test: Growth inhibition of human HL-60(TB) cells at 10 uM after 48 hrs by coulter counting; details: HL-60, 48 h, read-out: GI
# In short: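 Test compound was dissolved in DMSO and diluted in phosphate-buffered saline to a final DMSO level below 1%. Dilutions were plated in duplicate with cell culture at 6 × 10⁴ cells/ml. Vehicle controls held PBS and DMSO at matching dilutions. Incubation was at 37 °C, humidified, under 5% CO₂. Data were reported as percent growth of treated cells.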
# K562 = test: Growth inhibition of human K562 cells at 10 uM after 48 hrs by coulter counting; details: K562, 48 h, read-out: GI; in short: as §1
# MOLT-4 = test: Growth inhibition of human MOLT4 cells at 10 uM after 48 hrs by coulter counting; details: MOLT-4, 48 h, read-out: GI; in short: as §1
# RPMI-8226 = test: Growth inhibition of human RPMI8226 cells at 10 uM after 48 hrs by coulter counting; details: RPMI-8226, 48 h, read-out: GI; in short: as §1
# A549 = test: Growth inhibition of human A549 cells at 10 uM after 48 hrs by coulter counting; details: A549, 48 h, read-out: GI; in short: as §1
# EKVX = test: Growth inhibition of human EKVX cells at 10 uM after 48 hrs by coulter counting; details: read-out: GI; in short: as §1
# HOP-62 = test: Growth inhibition of human HOP62 cells at 10 uM after 48 hrs by coulter counting; details: HOP-62, 48 h, read-out: GI; in short: as §1
# NCI-H226 = test: Growth inhibition of human NCI-H226 cells at 10 uM after 48 hrs by coulter counting; details: NCI-H226, 48 h, read-out: GI; in short: as §1
# NCI-H23 = test: Growth inhibition of human NCI-H23 cells at 10 uM after 48 hrs by coulter counting; details: NCI-H23, 48 h, read-out: GI; in short: as §1
# [1] = Growth inhibition of human NCI-322M cells at 10 uM after 48 hrs by coulter counting; details: read-out: GI; in short: as §1
# NCI-H460 = test: Growth inhibition of human NCI-H460 cells at 10 uM after 48 hrs by coulter counting; details: NCI-H460, 48 h, read-out: GI; in short: as §1
# NCI-H522 = test: Growth inhibition of human NCI-H522 cells at 10 uM after 48 hrs by coulter counting; details: NCI-H522, 48 h, read-out: GI; in short: as §1
# HCT-116 = test: Growth inhibition of human HCT116 cells at 10 uM after 48 hrs by coulter counting; details: HCT-116, 48 h, read-out: GI; in short: as §1
# HT-29 = test: Growth inhibition of human HT-29 cells at 10 uM after 48 hrs by coulter counting; details: HT-29, 48 h, read-out: GI; in short: as §1
# KM12 = test: Growth inhibition of human KM12 cells at 10 uM after 48 hrs by coulter counting; details: KM12, 48 h, read-out: GI; in short: as §1
# SF-268 = test: Growth inhibition of human SF268 cells at 10 uM after 48 hrs by coulter counting; details: SF-268, 48 h, read-out: GI; in short: as §1
# SF-295 = test: Growth inhibition of human SF295 cells at 10 uM after 48 hrs by coulter counting; details: SF-295, 48 h, read-out: GI; in short: as §1
# SNB-19 = test: Growth inhibition of human SNB19 cells at 10 uM after 48 hrs by coulter counting; details: SNB-19, 48 h, read-out: GI; in short: as §1
# SNB-75 = test: Growth inhibition of human SNB75 cells at 10 uM after 48 hrs by coulter counting; details: SNB-75, 48 h, read-out: GI; in short: as §1
# U-251 = test: Growth inhibition of human U251 cells at 10 uM after 48 hrs by coulter counting; details: U-251, 48 h, read-out: GI; in short: as §2
# LOX IMVI = test: Growth inhibition of human LOXIMVI cells at 10 uM after 48 hrs by coulter counting; details: read-out: GI; in short: as §1
# M14 = test: Growth inhibition of human M14 cells at 10 uM after 48 hrs by coulter counting; details: M14, 48 h, read-out: GI; in short: as §1
# MDA-MB-435 = test: Growth inhibition of human MDA-MB-435 cells at 10 uM after 48 hrs by coulter counting; details: MDA-MB-435, 48 h, read-out: GI; in short: as §1
# SK-MEL-2 = test: Growth inhibition of human SK-MEL-2 cells at 10 uM after 48 hrs by coulter counting; details: SK-MEL-2, 48 h, read-out: GI; in short: as §1
# SK-MEL-28 = test: Growth inhibition of human SK-MEL-28 cells at 10 uM after 48 hrs by coulter counting; details: SK-MEL-28, 48 h, read-out: GI; in short: as §1
# SK-MEL-5 = test: Growth inhibition of human SK-MEL-5 cells at 10 uM after 48 hrs by coulter counting; details: SK-MEL-5, 48 h, read-out: GI; in short: as §1
# NCI/ADR-RES = test: Growth inhibition of human NCI/ADR-RES cells at 10 uM after 48 hrs by coulter counting; details: read-out: GI; in short: as §1
# A498 = test: Growth inhibition of human A498 cells at 10 uM after 48 hrs by coulter counting; details: A498, 48 h, read-out: GI; in short: as §1
# ACHN = test: Growth inhibition of human ACHN cells at 10 uM after 48 hrs by coulter counting; details: read-out: GI; in short: as §1
# CAKI-1 = test: Growth inhibition of human Caki1 cells at 10 uM after 48 hrs by coulter counting; details: CAKI-1, 48 h, read-out: GI; in short: as §1
# UO-31 = test: Growth inhibition of human UO31 cells at 10 uM after 48 hrs by coulter counting; details: UO-31, 48 h, read-out: GI; in short: as §2
# DU-145 = test: Growth inhibition of human DU145 cells at 10 uM after 48 hrs by coulter counting; details: DU-145, 48 h, read-out: GI; in short: as §1
# MCF7 = test: Growth inhibition of human MCF7 cells at 10 uM after 48 hrs by coulter counting; details: MCF7, 48 h, read-out: GI; in short: as §1
# BT-549 = test: Growth inhibition of human BT549 cells at 10 uM after 48 hrs by coulter counting; details: BT-549, 48 h, read-out: GI; in short: as §1
# T47D = test: Growth inhibition of human T47D cells at 10 uM after 48 hrs by coulter counting; details: read-out: GI; in short: as §2
# OVCAR-8 = test: Growth inhibition of human OVCAR8 cells at 10 uM after 48 hrs by coulter counting; details: OVCAR-8, 48 h, read-out: GI; in short: as §1
# 786-0 = test: Growth inhibition of human 786-0 cells at 10 uM after 48 hrs by coulter counting; details: 786-0, 48 h, read-out: GI; in short: as §1
# SN12C = test: Growth inhibition of human SN12C cells at 10 uM after 48 hrs by coulter counting; details: read-out: GI; in short: as §1
# TK-10 = test: Growth inhibition of human TK10 cells at 10 uM after 48 hrs by coulter counting; details: TK-10, 48 h, read-out: GI; in short: as §2
structure (smiles),measurement,setting,value
CCN1CC2=C(N=C3SC=C(C)N3C2c2cccs2)/C(=C/c2cccs2)C1 (stereo not drawn),inhibition of growth at 10 µM,HCT-15,> 10%
same,inhibition of growth at 10 µM,UACC-257,> 10%
same,inhibition of growth at 10 µM,UACC-62,> 10%
same,inhibition of growth at 10 µM,CCRF-CEM,> 10%
same,inhibition of growth at 10 µM,HL-60(TB),> 10%
same,inhibition of growth at 10 µM,K562,> 10%
same,inhibition of growth at 10 µM,MOLT-4,> 10%
same,inhibition of growth at 10 µM,RPMI-8226,> 10%
same,inhibition of growth at 10 µM,A549,> 10%
same,inhibition of growth at 10 µM,EKVX,17.7%
same,inhibition of growth at 10 µM,HOP-62,> 10%
same,inhibition of growth at 10 µM,NCI-H226,> 10%
same,inhibition of growth at 10 µM,NCI-H23,> 10%
same,inhibition of growth at 10 µM,[1],> 10%
same,inhibition of growth at 10 µM,NCI-H460,> 10%
same,inhibition of growth at 10 µM,NCI-H522,> 10%
same,inhibition of growth at 10 µM,HCT-116,> 10%
same,inhibition of growth at 10 µM,HT-29,> 10%
same,inhibition of growth at 10 µM,KM12,> 10%
same,inhibition of growth at 10 µM,SF-268,> 10%
same,inhibition of growth at 10 µM,SF-295,> 10%
same,inhibition of growth at 10 µM,SNB-19,> 10%
same,inhibition of growth at 10 µM,SNB-75,13.6%
same,inhibition of growth at 10 µM,U-251,> 10%
same,inhibition of growth at 10 µM,LOX IMVI,> 10%
same,inhibition of growth at 10 µM,M14,> 10%
same,inhibition of growth at 10 µM,MDA-MB-435,> 10%
same,inhibition of growth at 10 µM,SK-MEL-2,> 10%
same,inhibition of growth at 10 µM,SK-MEL-28,> 10%
same,inhibition of growth at 10 µM,SK-MEL-5,> 10%
same,inhibition of growth at 10 µM,NCI/ADR-RES,> 10%
same,inhibition of growth at 10 µM,A498,> 10%
same,inhibition of growth at 10 µM,ACHN,> 10%
same,inhibition of growth at 10 µM,CAKI-1,> 10%
same,inhibition of growth at 10 µM,UO-31,21.8%
same,inhibition of growth at 10 µM,DU-145,> 10%
same,inhibition of growth at 10 µM,MCF7,> 10%
same,inhibition of growth at 10 µM,BT-549,> 10%
same,inhibition of growth at 10 µM,T47D,> 10%
same,inhibition of growth at 10 µM,OVCAR-8,> 10%
same,inhibition of growth at 10 µM,786-0,> 10%
same,inhibition of growth at 10 µM,SN12C,> 10%
same,inhibition of growth at 10 µM,TK-10,> 10%

# From ChEMBL document CHEMBL1926614, “Substituted thiazoles V. synthesis and antitumor activity of novel thiazolo[2,3-b]quinazoline and pyrido[4,3-d]thiazolo[3,2-a]pyrimidine analogues” (2012)
